Source: ChEMBL document CHEMBL3091295, “Inhibitors of tissue-nonspecific alkaline phosphatase: design, synthesis, kinetics, biomineralization and cellular tests” (Bioorg Med Chem, 2013)
pIC50, pKi: −log10 of the molar value. Converted amounts (≈) assume the structure as drawn. The source made the active and inactive calls. The rule behind the calls is not given here.

Experiments:
[1] = Solubility of the compound in water by UV spectrometric analysis; format: physicochemical
[2] = Inhibition of porcine kidney TNAP assessed as para nitrophenylphosphate conversion to p-nitrophenolate at pH 7.8 incubated for 10 mins prior to substrate addition measured after 5 seconds by spectrophotometric analysis; design: species or system Sus scrofa
In short: (§1)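 Enzyme (TNAP, PLAP or IAP; final 6.93–11.4 µg/ml) in buffer with inhibitor at 0–400 µM, added from 10 mM DMSO stock. Preincubated 10 min at 37 °C without substrate, then mixed with an equal volume of 0.1 mM pNPP in the same buffer and stirred 5 s. p-Nitrophenolate read at 400 nm (ε 18.5 cm⁻¹ mM⁻¹ at pH 10.4), final DMSO 4% v/v. Activity relative to the no-inhibitor control. pH 7.8 runs used 0.1 M Tris–HCl with 5 mM MgCl2 and 5 mM ZnCl2 at 37 °C.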

[3] = biological target: T1, Alkaline phosphatase, placental type (Homo sapiens, UniProt P05187); experiment: Inhibition of placental alkaline phosphatase (unknown origin) assessed as para nitrophenylphosphate conversion to p-nitrophenolate at pH 10.4 incubated for 10 mins prior to substrate addition measured after 5 seconds by spectrophotometric analysis; in short: as §1
[4] = test system: SAOS-2; experiment: Reduction in ascorbic acid-induced mineralization in human Saos2 cells at 10 uM after 7 days by Alizarin Red S staining-based assay relative to control; format: functional
In short: (§2)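 Confluent cells were cultured 7 days in growth medium with ascorbic acid and 7.5 mM β-glycerophosphate, with or without inhibitor (DMSO ≤0.1% v/v). Saos-2 were grown in McCoy's 5A with 15% FBS. Mineral was stained with Alizarin Red S, destained with 3.6% w/v cetylpyridinium chloride in PBS pH 7.0 for 60 min at room temperature, and read at 562 nm. Results are % of control, mean ± SD; MG63 n = 3, Saos-2 n = 9–12.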

[5] = test system: SAOS-2; experiment: Reduction in beta-glycerophosphate-induced mineralization in human Saos2 cells at 10 uM after 7 days by Alizarin Red S staining-based assay relative to control; format: functional; in short: as §2
[6] = Inhibition of porcine kidney TNAP assessed as para nitrophenylphosphate conversion to p-nitrophenolate at pH 10.4 incubated for 10 mins prior to substrate addition measured after 5 seconds by spectrophotometric analysis; design: species or system Sus scrofa; in short: as §1
[7] = Cytotoxicity against human Saos2 cells assessed as cell viability up to 10 uM by MTT assay; format: cell-based; conditions: saos-2
In short: (§3)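 MTT viability: cells seeded at 3 × 10^4 cells/cm2 and treated with ascorbic acid plus 7.5 mM β-glycerophosphate, with or without inhibitor (DMSO ≤0.1% v/v final). MTT at 0.5 mg/ml final for 4 h, then solubilization solution overnight at 37 °C. Absorbance at 550 and 690 nm as % of untreated control, mean ± SD. MG63: one pool in triplicate (n = 3). Saos-2: 3–4 pools in triplicate (n = 9–12).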

[8] = biological target: T1, Alkaline phosphatase, placental type; experiment: Inhibition of placental alkaline phosphatase (unknown origin) assessed as para nitrophenylphosphate conversion to p-nitrophenolate at pH 7.8 incubated for 10 mins prior to substrate addition measured after 5 seconds by spectrophotometric analysis; in short: as §1
[9] = Uncompetitive inhibition of porcine kidney TNAP assessed as para nitrophenylphosphate conversion to p-nitrophenolate at pH 7.8 by Michaelis-Menten plot analysis; design: species or system Sus scrofa
In short: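 Porcine kidney TNAP activity measured with pNPP at pH 7.8 in 0.1 M Tris–HCl containing 5 mM MgCl2 and 5 mM ZnCl2 at 37 °C. Inhibitor was preincubated with enzyme for 10 min before substrate, and p-nitrophenolate was read at 400 nm to derive Ki.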

[10] = biological target: T2, Intestinal-type alkaline phosphatase (Homo sapiens, UniProt P09923); experiment: Inhibition of intestinal alkaline phosphatase (unknown origin) assessed as para nitrophenylphosphate conversion to p-nitrophenolate at pH 7.8 incubated for 10 mins prior to substrate addition measured after 5 seconds by spectrophotometric analysis; in short: as §1
[11] = biological target: T2, Intestinal-type alkaline phosphatase; experiment: Inhibition of intestinal alkaline phosphatase (unknown origin) assessed as para nitrophenylphosphate conversion to p-nitrophenolate at pH 10.4 incubated for 10 mins prior to substrate addition measured after 5 seconds by spectrophotometric analysis; in short: as §1
[12] = test system: MG-63; experiment: Reduction in ascorbic acid-induced mineralization in human MG63 cells at 10 uM after 7 days by Alizarin Red S staining-based assay; format: functional, cell-based; in short: as §2
[13] = test system: MG-63; experiment: Reduction in beta-glycerophosphate-induced mineralization in human MG63 cells at 10 uM after 7 days by Alizarin Red S staining-based assay; format: functional, cell-based; in short: as §2
[14] = Cytotoxicity against human MG63 cells assessed as cell viability up to 10 uM by MTT assay; format: cell-based; conditions: mg-63; in short: as §3
[15] = Solubility of the compound

T2 sequence (P09923 whole entry): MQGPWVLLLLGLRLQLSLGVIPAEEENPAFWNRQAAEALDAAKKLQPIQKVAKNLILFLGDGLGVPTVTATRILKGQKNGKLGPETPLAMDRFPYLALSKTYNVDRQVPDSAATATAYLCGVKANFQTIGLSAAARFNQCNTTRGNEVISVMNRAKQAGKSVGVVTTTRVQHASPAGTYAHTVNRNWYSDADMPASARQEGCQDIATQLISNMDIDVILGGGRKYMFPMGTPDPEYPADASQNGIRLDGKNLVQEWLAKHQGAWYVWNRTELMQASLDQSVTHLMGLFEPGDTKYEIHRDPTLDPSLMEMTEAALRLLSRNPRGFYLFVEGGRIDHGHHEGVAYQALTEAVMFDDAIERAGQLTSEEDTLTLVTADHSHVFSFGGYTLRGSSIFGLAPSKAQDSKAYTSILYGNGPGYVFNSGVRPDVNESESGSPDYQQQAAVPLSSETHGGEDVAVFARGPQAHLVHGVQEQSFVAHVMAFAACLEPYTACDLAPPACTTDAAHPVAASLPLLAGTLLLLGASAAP
T1 sequence (P05187 whole entry): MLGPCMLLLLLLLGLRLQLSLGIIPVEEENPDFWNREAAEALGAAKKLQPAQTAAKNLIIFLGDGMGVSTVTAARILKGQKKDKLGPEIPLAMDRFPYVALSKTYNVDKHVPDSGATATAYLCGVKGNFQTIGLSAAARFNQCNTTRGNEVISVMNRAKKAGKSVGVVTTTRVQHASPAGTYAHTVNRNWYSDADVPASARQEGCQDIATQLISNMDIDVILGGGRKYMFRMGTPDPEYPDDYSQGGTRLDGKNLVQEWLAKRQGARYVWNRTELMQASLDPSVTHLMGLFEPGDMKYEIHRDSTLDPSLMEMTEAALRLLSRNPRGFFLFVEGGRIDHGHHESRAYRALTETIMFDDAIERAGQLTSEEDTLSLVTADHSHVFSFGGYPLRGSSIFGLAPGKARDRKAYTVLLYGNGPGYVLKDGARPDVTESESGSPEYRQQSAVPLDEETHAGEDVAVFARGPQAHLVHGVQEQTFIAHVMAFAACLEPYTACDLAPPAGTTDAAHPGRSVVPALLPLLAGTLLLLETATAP

Structure (SMILES)	solubility [1] [µM]	pIC50 [2]	pIC50 [3]	Activity [4]	Activity [5]	pIC50 [6]	Activity [7]	pIC50 [8]	pKi [9]	pIC50 [10]	pIC50 [11]	Activity [12]	Activity [13]	Activity [14]	solubility [15] [µM]
Cl.Nc1ccc2sc(C3CN4C=CSC4=N3)cc2c1 (racemic)	1770	4.74	< 3.40	Active	Active	4.63	Non-toxic	< 3.40	4.99	< 3.40	< 3.40	–	–	–	–
c1ccc([C@H]2CN3CCSC3=N2)cc1 [LEVAMISOLE]	–	4.63	< 3.40	33%	33%	4.20	Non-toxic	< 3.40	4.52	< 3.40	< 3.40	Active	Active	Non-toxic	200000 (≈ 40.9 mg/mL)
Cl.c1ccc2sc(C3CN4CCSC4=N3)cc2c1 (racemic)	450	5.26	< 3.40	Active	Active	4.79	Non-toxic	< 3.40	5.30	< 3.40	< 3.40	Active	Active	Non-toxic	–
Cl.O=[N+]([O-])c1ccc2sc(C3CN4C=CSC4=N3)cc2c1 (racemic)	6900	5.68	< 3.40	25%	25%	5.48	Non-toxic	< 3.40	5.89	< 3.40	< 3.40	–	–	–	–
C1=CN2CC(c3cc4ccccc4s3)N=C2S1.Cl (racemic)	1300	5.36	< 3.40	Active	Active	4.88	Non-toxic	< 3.40	5.41	< 3.40	< 3.40	Active	Active	Non-toxic	–
